# Assays:
# Escherichia coli = assay: In vitro antibacterial activity against Escherichia coli NIH JC-2; format: functional
# In short: (§1)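 MIC (μg/mL) by 2-fold agar dilution on Sensitivity Test agar, following the Japan Society of Chemotherapy MIC Committee method. Inocula were about 10⁶ cfu/mL. Growth was read after 20 h incubation at 37 °C.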
# Klebsiella pneumoniae = assay: In vitro antibacterial activity against Klebsiella pneumoniae K-1966; format: functional; in short: as §1
# Pseudomonas aeruginosa = assay: In vitro antibacterial activity against Pseudomonas aeruginosa E-2; format: functional; in short: as §1
# Shigella flexneri = assay: In vitro antibacterial activity against Shigella flexneri 2a EW-10; format: functional; in short: as §1
# Serratia marcescens = assay: In vitro antibacterial activity against Serratia marcescens IFO 3736; format: functional; in short: as §1
# Staphylococcus aureus = assay: In vitro antibacterial activity against Staphylococcus aureus 209P JC-1; format: functional; in short: as §1
# Micrococcus luteus = assay: In vitro antibacterial activity against Micrococcus luteus ATCC 9341; format: functional; in short: as §1
# Mus musculus [1] = species on record: Mus musculus; assay: Compound was evaluated for oral efficacy on systemic infections in mice by Escherichia coli KC-14; format: functional
# In short: (§2)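 Male ddY mice (20 ± 2 g), seven per dose group. Challenge was intraperitoneal, 0.5 mL of bacteria suspended in 5% gastric mucin: E. coli KC-14 at 4.3 × 10⁴ cfu/mL or P. aeruginosa E-2 at 2.88 × 10⁵ cfu/mL. Drug was suspended in 0.5% HPC-SL and given orally 2 h (E. coli) or 1 h (P. aeruginosa) after challenge. ED50 was calculated by Probit from 7-day survival.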
# Mus musculus [2] = species on record: Mus musculus; assay: Compound was evaluated for oral Pseudomonas aeruginosa E-2; format: functional; in short: as §2
# [3] = Lethal dose on systemic infections in mice after oral administration; format: toxicity, organism-based; details: mouse, in vivo
# In short: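 Acute oral toxicity: the suspension was given orally in 0.5% HPC-SL to Slc:SD rats, although the section heading says mice. Males weighed 141-168 g and females 113-127 g, five per group. LD50 was determined by the method of Weil 7 days after dosing.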
# [4] = Escherichia coli, read-out: MIC
# [5] = Klebsiella pneumoniae, read-out: MIC
# [6] = Pseudomonas aeruginosa, read-out: MIC
# [7] = Shigella flexneri, read-out: MIC
# [8] = Serratia marcescens, IFO 3736, read-out: MIC
# [9] = Staphylococcus aureus, read-out: MIC
# [10] = Micrococcus luteus, ATCC 9341, read-out: MIC
Compound,MIC (Escherichia coli; [4]) [µg/mL],MIC (Klebsiella pneumoniae; [5]) [µg/mL],MIC (Pseudomonas aeruginosa; [6]) [µg/mL],MIC (Shigella flexneri; [7]) [µg/mL],MIC (Serratia marcescens; [8]) [µg/mL],MIC (Staphylococcus aureus; [9]) [µg/mL],MIC (Micrococcus luteus; [10]) [µg/mL],ED50 (Mus musculus [1]) [mg/kg],ED50 (Mus musculus [2]) [mg/kg],MIC (Escherichia coli) [µg/mL],MIC (Klebsiella pneumoniae) [µg/mL],MIC (Pseudomonas aeruginosa) [µg/mL],MIC (Shigella flexneri) [µg/mL],MIC (Serratia marcescens) [µg/mL],MIC (Staphylococcus aureus) [µg/mL],MIC (Micrococcus luteus) [µg/mL],LD50 [3] [mg/kg]
CN1CCN(c2cc3c(cc2F)c(=O)c(C(=O)O)c2n3C(c3ccccc3)S2)CC1 (stereo unspecified),0.2,0.2,1.56,0.2,0.39,0.39,6.25,,,,,,,,,,
CC1Sc2c(C(=O)O)c(=O)c3cc(F)c(N4CCN(c5ccccc5)CC4)cc3n21 (stereo unspecified),> 100,> 100,> 100,> 100,> 100,3.13,12.5,,,,,,,,,,
CC(=O)N1CCN(c2cc3c(cc2F)c(=O)c(C(=O)O)c2n3C(C)S2)CC1 (stereo unspecified),0.78,0.39,6.25,0.39,1.56,0.2,3.13,,,,,,,,,,
CC1Sc2c(C(=O)O)c(=O)c3cc(F)c(N4CCNC(=O)C4)cc3n21 (stereo unspecified),0.39,0.2,6.25,0.1,3.13,0.39,3.13,,,,,,,,,,
O=C(O)c1c2n(c3cc(N4CCNCC4)c(Cl)cc3c1=O)CS2,0.39,0.2,6.25,0.1,0.2,0.2,6.25,,,,,,,,,,
CC1Sc2c(C(=O)O)c(=O)c3cc(F)c(N4CCNCC4)cc3n21 (stereo in doubt; 29a) [ULIFLOXACIN],,,,,,,,,,0.0125,0.006,0.2,0.006,0.05,0.05,0.78,
CC1Sc2c(C(=O)O)c(=O)c3cc(F)c(N4CCNCC4)cc3n21 (stereo in doubt; 29l) [ULIFLOXACIN],,,,,,,,,,0.78,0.39,1.56,0.78,3.13,0.2,3.13,
O=C(O)c1cn(C2CC2)c2cc(N3CCNCC3)c(F)cc2c1=O [CIPROFLOXACIN],0.0125,0.006,0.2,0.006,0.1,0.1,1.56,0.45,9.01,,,,,,,,
CC1COc2c(N3CCN(C)CC3)c(F)cc3c(=O)c(C(=O)O)cn1c23 (stereo unspecified) [OFLOXACIN],0.1,0.025,1.56,0.1,0.39,0.39,3.13,0.55,23,,,,,,,,
Cc1oc(=O)oc1CN1CCN(c2cc3c(cc2F)c(=O)c(C(=O)O)c2n3C(C)S2)CC1 (stereo unspecified) [PRULIFLOXACIN],,,,,,,,0.35,8.02,,,,,,,,> 500

# Continued, in another order:
MIC (Escherichia coli; [4]) [µg/mL],MIC (Klebsiella pneumoniae; [5]) [µg/mL],MIC (Pseudomonas aeruginosa; [6]) [µg/mL],MIC (Shigella flexneri; [7]) [µg/mL],MIC (Serratia marcescens; [8]) [µg/mL],MIC (Staphylococcus aureus; [9]) [µg/mL],MIC (Micrococcus luteus; [10]) [µg/mL],Compound,ED50 (Mus musculus [1]) [mg/kg],ED50 (Mus musculus [2]) [mg/kg],MIC (Escherichia coli) [µg/mL],MIC (Klebsiella pneumoniae) [µg/mL],MIC (Pseudomonas aeruginosa) [µg/mL],MIC (Shigella flexneri) [µg/mL],MIC (Serratia marcescens) [µg/mL],MIC (Staphylococcus aureus) [µg/mL],MIC (Micrococcus luteus) [µg/mL],LD50 [3] [mg/kg]
0.05,0.05,0.78,0.025,0.1,0.1,1.56,CCN1CCN(c2cc3c(cc2F)c(=O)c(C(=O)O)c2n3C(C)S2)CC1 (stereo unspecified),,,,,,,,,,
0.2,0.2,3.13,0.1,1.56,0.05,0.39,CC1Sc2c(C(=O)O)c(=O)c3cc(F)c(N4CCN(Cc5ccc(N)cc5)CC4)cc3n21 (stereo unspecified),,,,,,,,,,
0.0125,0.025,0.39,0.006,0.05,0.05,12.5,CN1CCN(c2cc3c(cc2F)c(=O)c(C(=O)O)c2n3CS2)CC1,1.77,16.4,,,,,,,,
0.2,0.025,1.56,0.025,0.39,0.05,3.13,CC(C)N1CCN(c2cc3c(cc2F)c(=O)c(C(=O)O)c2n3C(C)S2)CC1 (stereo unspecified),,,,,,,,,,
0.2,0.2,3.13,0.1,0.39,0.1,3.13,CC1Sc2c(C(=O)O)c(=O)c3cc(F)c(N4CCCNCC4)cc3n21 (stereo unspecified),,,,,,,,,,
0.2,0.1,0.39,0.1,0.78,0.05,0.78,CC1Sc2c(C(=O)O)c(=O)c3cc(F)c(N4CCCC4)cc3n21 (stereo unspecified),,,,,,,,,,
0.2,0.2,0.39,0.1,0.39,0.025,0.78,CC1Sc2c(C(=O)O)c(=O)c3cc(F)c(N4CCSCC4)cc3n21 (stereo unspecified),,,,,,,,,,

# From ChEMBL document CHEMBL1125554, “Studies on pyridonecarboxylic acids. 1. Synthesis and antibacterial evaluation of 7-substituted-6-halo-4-oxo-4H-[1,3]thiazeto[3,2-a]quinoline-3-carboxylic acids” (J Med Chem, 1992)
